The results in this text go back to ChEMBL document CHEMBL1153081, “Antimalarial acridines: synthesis, in vitro activity against P. falciparum and interaction with hematin” (Bioorg Med Chem, 2009).

In data set [1] the test system is Plasmodium falciparum. Briefly: Antiplasmodial activity against chloroquine-sensitive Plasmodium falciparum 3D7 assessed as inhibition of [3H]hypoxanthine incorporation. Format: functional, organism-based.
A short description of data set [2]: Selectivity index, ratio of IC50 for human KB cells to IC50 for chloroquine-resistant Plasmodium falciparum FCR3/Gambia. The note with it: read-out: Ratio IC50. Format: toxicity, cell-based. In a few lines: (§1)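 SI is the ratio of the KB-cell IC50 to the parasite [3H]hypoxanthine IC50 for the given strain. KB cells were grown in D-MEM with 10% FCS and antibiotics under 5% CO2 and plated at 650 cells/well. After 24 h they were treated with compounds in DMSO (0.5 nM to 10 µM; 1% DMSO final) for 72 h. MTS was then added for 3 h at 37 °C and A490 was read against controls. IC50 runs were done in separate duplicate.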

The nature of data set [3]: Selectivity index, ratio of IC50 for human KB cells to IC50 for chloroquine-resistant Plasmodium falciparum W2. It counts as toxicity, cell-based. The note with it: read-out: Ratio IC50. Put shortly: as §1
Data set [4] in a line: Selectivity index, ratio of IC50 for human KB cells to IC50 for chloroquine-resistant Plasmodium falciparum Bre1. Format: toxicity, cell-based. To be noted: read-out: Ratio IC50. Put shortly:
as §1

Data set [5] deals with Plasmodium falciparum. The experiment in a line: Antiplasmodial activity against chloroquine-resistant Plasmodium falciparum W2 assessed as inhibition of [3H]hypoxanthine incorporation. Format: functional, organism-based.
Data set [6] in a line: Selectivity index, ratio of IC50 for human KB cells to IC50 for chloroquine-sensitive Plasmodium falciparum 3D7. To be noted: read-out: Ratio IC50. It counts as toxicity, cell-based. In a few lines:
as §1

The next data set concerns KB. Briefly: Cytotoxicity against human KB cells after 72 hrs by MTS assay. It counts as cell-based. Put shortly:
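KB cells were grown in D-MEM with 10% fetal calf serum, penicillin, streptomycin and fungizone, under 5% CO2. They were seeded at 650 cells/well and dosed 24 h later with compounds in DMSO, from 0.5 nM upward; controls got DMSO (1% final). MTS was added for 3 h at 37 °C and absorbance read at 490 nm as % of control. IC50 came from separate duplicate experiments.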
In general terms: Tetrazolium assays rely on reduction of a dye to a coloured formazan, in cell work by metabolically active cells.

For data set [7], the system named is Plasmodium falciparum. Briefly: Antiplasmodial activity against chloroquine-resistant Plasmodium falciparum FCR3/Gambia assessed as inhibition of [3H]hypoxanthine incorporation. The note with it: FCR-3/Gambia. It counts as functional, organism-based.
A short description of data set [8]: Dissociation constant, pKa by spectrophotometry. Format: physicochemical.
The nature of data set [9]: Binding affinity to synthetic hematin by spectrophotometry. In a few lines: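 Monomeric hematin solution: hematin in 0.1 M NaOH with DMSO and 0.02 M sodium phosphate buffer (pH 6.0), made up with water. Drug and hematin were mixed at 10 molar ratios. Complex stoichiometry and dissociation constant Kd were determined by spectrophotometric methods.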
Data set [10] in a line: Inhibition of beta-hematin formation after 18 hrs. It counts as functional. In a few lines:
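Modified BHIA: 8 mM hemin in DMSO (0.4 µmol per tube) was mixed with compounds in DMSO or DMSO/MeOH (1:1) at 0–10 molar equivalents to hemin, in triplicate. Acetate buffer held pH 5, and water-only controls were run. Hematin was quantified after serial dilution in 0.1 M NaOH, by absorbance at 405 nm. IC50 was taken as the concentration inhibiting crystallization by 50%.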

The subject of data set [11] is Plasmodium falciparum. The experiment in a line: Antiplasmodial activity against chloroquine-resistant Plasmodium falciparum Bre1 assessed as inhibition of [3H]hypoxanthine incorporation. Format: functional, organism-based.

For the molecule `COc1ccc2nc3cc(Cl)ccc3c(NCCN)c2c1`, the half-maximal inhibitory concentration (IC50) (as a rule, the concentration that gives 50% inhibition) in the data set with Plasmodium falciparum [1] turned out to be 0.042 µM; with Plasmodium falciparum [5], 0.25 µM; in the data set with KB, 2.07 µM; with Plasmodium falciparum [7], 0.33 µM; in data set [10] it was 4600 µM; with Plasmodium falciparum [11], 0.28 µM. For the same molecule, the selectivity ratio in data set [2] came out at 6; in [3] it was 8; in data set [4] it was 7; in data set [6], 50. Moreover, the pKa – broadly, the negative logarithm of the acid dissociation constant – in [8] worked out at 7.94. Besides, the Kd – broadly, a measure of binding affinity in units of concentration – in [9] was found to be 4.2 µM.

For `CCCCCCCNc1c2ccc(Cl)cc2nc2ccc(OC)cc12`, the half-maximal inhibitory concentration (IC50) in the data set with Plasmodium falciparum [1] stood at 18.1 µM; with Plasmodium falciparum [5] it was 27.2 µM; with KB, 0.85 µM; with Plasmodium falciparum [7], 14.6 µM; in [10] it was 1500 µM; in the data set with Plasmodium falciparum [11], 16.3 µM. Besides, the selectivity ratio in data set [2] is 0.06; in data set [3], 0.02; in data set [4], 0.05; in data set [6], 0.04. Further, in [8], the pKa was determined as 7.5. Further, the Kd in data set [9] is 5.4 µM.

Take `COc1ccc2nc3cc(Cl)ccc3c(NCCCCCCNc3c4ccc(Cl)cc4nc4ccc(OC)cc34)c2c1`: the IC50 in the data set on Plasmodium falciparum [1] was 3.39 µM; with Plasmodium falciparum [5], 4.55 µM; in the data set with KB, 0.05 µM; in the data set on Plasmodium falciparum [7] it was 1.01 µM; in data set [10] it was 1300 µM; with Plasmodium falciparum [11] it was 1.11 µM. The selectivity ratio in data set [2] stood at 0.05; in [3], 0.01; in data set [4], 0.045. Besides, the pKa in [8] worked out at 8.23. The affinity in data set [9], expressed as Kd, was 20 µM.

Take `NCCCCCCCC(=O)Nc1c2ccccc2nc2ccccc12`: the concentration for half-maximal inhibition (IC50) with Plasmodium falciparum [1] was determined as 41.9 µM; in the data set with Plasmodium falciparum [5] it was 50 µM; in the data set on KB, 52.9 µM; with Plasmodium falciparum [7], 28.6 µM; in data set [10], 1100 µM; in the data set with Plasmodium falciparum [11] it was 26.7 µM. The selectivity ratio in data set [2] was 1.8; in [3], 1.1; in [4], 2; in data set [6], 1.3. In data set [8], the pKa was 4.59.

For `NCCCCCCNc1c2ccccc2nc2ccccc12`, the IC50 in the data set on Plasmodium falciparum [1] is 1.13 µM; in the data set with Plasmodium falciparum [5] it was 0.6 µM; in the data set with KB it was 0.79 µM; in the data set on Plasmodium falciparum [7], 0.36 µM; in [10] it was 300 µM; with Plasmodium falciparum [11] it was 0.43 µM. For the same molecule, the selectivity ratio turned out to be 2.2 in data set [2], 1.3 in [3], 1.8 in data set [4] and 0.7 in data set [6]. The molecule also displayed a pKa in data set [8] of 9.86. The same molecule yielded a Kd in [9] of 4.6 µM.

With `NCCC(=O)NCCC(=O)Nc1c2ccccc2nc2ccccc12`, the IC50 with Plasmodium falciparum [1] came to 40.9 µM; in the data set with Plasmodium falciparum [5], 20.9 µM; with KB, 60.1 µM; in the data set with Plasmodium falciparum [7], 17.8 µM; in [10], 1800 µM; in the data set with Plasmodium falciparum [11] it was 21.6 µM. Also, the selectivity ratio in data set [2] worked out at 3.4; in data set [3], 2.9; in data set [4], 2.8; in data set [6], 1.5. This molecule showed a pKa in data set [8] of 4.53. This molecule came in with a dissociation constant (Kd) in data set [9] of 4 µM.

As to `COc1ccc2nc3cc(Cl)ccc3c(NCCCCN)c2c1`, the IC50 in the data set on Plasmodium falciparum [1] is 0.067 µM; in the data set on Plasmodium falciparum [5] it was 0.25 µM; in the data set with KB, 0.6 µM; in the data set on Plasmodium falciparum [7], 0.25 µM; in [10], 1000 µM; in the data set with Plasmodium falciparum [11], 0.3 µM. The selectivity ratio in data set [2] stood at 2.4; in data set [3], 2.4; in [4], 2; in data set [6], 8.9. This molecule also came in with a pKa in [8] of 9.1. For the same molecule, binding in [9] was characterised by a dissociation constant (Kd) of 8.1 µM.

Consider `CCN(CC)CCCC(C)Nc1ccnc2cc(Cl)ccc12` (stereo not drawn) [CHLOROQUINE], for which the half-maximal inhibitory concentration (IC50) in the data set with KB came out at 22.5 µM; in data set [10], 900 µM. The molecule also had a Kd in data set [9] of 5.4 µM.

Turning to `COc1ccc2nc3cc(Cl)ccc3c(NCCCCCCN)c2c1`, the selectivity ratio came to 3.5 in [2], 3.9 in data set [3], 4.1 in data set [4] and 5.4 in data set [6]. Also, the half-maximal inhibitory concentration (IC50) with KB was found to be 0.7 µM; in data set [10], 400 µM. In [8], this molecule came in with a pKa of 9.2. In data set [9], this molecule had an equilibrium dissociation constant (Kd) of 4.4 µM.
